Measurements as given in ChEMBL document CHEMBL4270599, “Synthesis of a 3'-C-ethynyl-β-d-ribofuranose purine nucleoside library: Discovery of C7-deazapurine analogs as potent antiproliferative nucleosides” (Eur J Med Chem, 2018).
pIC50: −log10 of the molar value.

Assays:
KM12 = test: Growth inhibition of human KM12 cells assessed as cell growth at 10^-8 M incubated for 48 hrs by sulforhodamine B assay relative to control; assay type: functional; conditions: KM12, 48 h, read-out: Activity
HCC 2998 = test: Growth inhibition of human HCC2998 cells assessed as cell growth at 10^-6 M incubated for 48 hrs by sulforhodamine B assay relative to control; assay type: functional; conditions: HCC 2998, 48 h, read-out: Activity
ACHN = test: Growth inhibition of human ACHN cells assessed as cell growth at 10^-7 M incubated for 48 hrs by sulforhodamine B assay relative to control; assay type: functional; conditions: read-out: Activity
MDA-MB-231 [1] = test: Growth inhibition of human MDA-MB-231 cells assessed as cell growth at 10^-5 M incubated for 48 hrs by sulforhodamine B assay relative to control; assay type: functional; conditions: MDA-MB-231, 48 h, read-out: Activity
HCT-116 [2] = test: Cytotoxicity against human HCT116 cells after 48 hrs by SRB assay; assay type: functional; conditions: HCT-116, 48 h; for GI50: read-out: pGI50 (converted)
LOX IMVI = test: Cytotoxicity against human LOXIMVI cells after 48 hrs by SRB assay; assay type: functional; conditions: for GI50: read-out: pGI50 (converted); for CC50: read-out: pLC50 (the source's name) (converted)
BT-549 = test: Growth inhibition of human BT549 cells assessed as cell growth at 10^-8 M incubated for 48 hrs by sulforhodamine B assay relative to control; assay type: functional; conditions: BT-549, 48 h, read-out: Activity
HCT-116 [3] = test: Growth inhibition of human HCT116 cells assessed as cell growth at 10^-8 M incubated for 48 hrs by sulforhodamine B assay relative to control; assay type: functional; conditions: HCT-116, 48 h, read-out: Activity
NCI-H226 [4] = test: Growth inhibition of human NCI-H226 cells assessed as cell growth at 10^-7 M incubated for 48 hrs by sulforhodamine B assay relative to control; assay type: functional; conditions: NCI-H226, 48 h, read-out: Activity
NCI/ADR-RES [5] = test: Growth inhibition of human NCI/ADR-RES cells assessed as cell growth at 10^-8 M incubated for 48 hrs by sulforhodamine B assay relative to control; assay type: functional; conditions: read-out: Activity
SF-268 = test: Growth inhibition of human SF268 cells assessed as cell growth at 10^-8 M incubated for 48 hrs by sulforhodamine B assay relative to control; assay type: functional; conditions: SF-268, 48 h, read-out: Activity
MOLT-4 = test: Growth inhibition of human MOLT4 cells assessed as cell growth at 10^-8 M incubated for 48 hrs by sulforhodamine B assay relative to control; assay type: functional; conditions: MOLT-4, 48 h, read-out: Activity
SK-MEL-28 = test: Growth inhibition of human SK-MEL-28 cells assessed as cell growth at 10^-8 M incubated for 48 hrs by sulforhodamine B assay relative to control; assay type: functional; conditions: SK-MEL-28, 48 h, read-out: Activity
NCI-H460 = test: Growth inhibition of human NCI-H460 cells assessed as cell growth at 10^-7 M incubated for 48 hrs by sulforhodamine B assay relative to control; assay type: functional; conditions: NCI-H460, 48 h, read-out: Activity
PC-3 [6] = test: Growth inhibition of human PC3 cells assessed as cell growth at 10^-7 M incubated for 48 hrs by sulforhodamine B assay relative to control; assay type: functional; conditions: PC-3, 48 h, read-out: Activity
EKVX [7] = test: Growth inhibition of human EKVX cells assessed as cell growth at 10^-8 M incubated for 48 hrs by sulforhodamine B assay relative to control; assay type: functional; conditions: read-out: Activity
EKVX [8] = test: Growth inhibition of human EKVX cells assessed as cell growth at 10^-7 M incubated for 48 hrs by sulforhodamine B assay relative to control; assay type: functional; conditions: read-out: Activity
SR = test: Cytotoxicity against human SR cells after 48 hrs by SRB assay; assay type: functional; conditions: for GI50: read-out: pGI50 (converted)
NCI/ADR-RES [9] = test: Cytotoxicity against human NCI-ADR-RES cells after 48 hrs by SRB assay; assay type: functional; conditions: for GI50: read-out: pGI50 (converted); for CC50: read-out: pLC50 (the source's name) (converted)
L1210 = test: Antiproliferative activity against mouse L1210 cells after 48 hrs by Coulter counter method; assay type: functional, cell-based; conditions: L1210, 48 h
Procedure, shortened: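 Cell count assay in 96-well microtiter plates; (5–7.5) × 10⁴ tumor cells per well plus test compound. Cells proliferated at 37 °C in humidified CO₂-controlled atmosphere, 48 h for murine leukemia L1210, 72 h for human lymphocytic CEM and cervix carcinoma HeLa. Counted by Coulter counter; IC₅₀ is the concentration that inhibits proliferation by 50%.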

PC-3 [10] = test: Growth inhibition of human PC3 cells assessed as cell growth at 10^-6 M incubated for 48 hrs by sulforhodamine B assay relative to control; assay type: functional; conditions: PC-3, 48 h, read-out: Activity
SNB-19 = test: Growth inhibition of human SNB19 cells assessed as cell growth at 10^-6 M incubated for 48 hrs by sulforhodamine B assay relative to control; assay type: functional; conditions: SNB-19, 48 h, read-out: Activity
K562 = test: Growth inhibition of human K562 cells assessed as cell growth at 10^-8 M incubated for 48 hrs by sulforhodamine B assay relative to control; assay type: functional; conditions: K562, 48 h, read-out: Activity
OVCAR-4 [11] = test: Growth inhibition of human OVCAR4 cells assessed as cell growth at 10^-4 M incubated for 48 hrs by sulforhodamine B assay relative to control; assay type: functional; conditions: OVCAR-4, 48 h, read-out: Activity
UACC-62 = test: Growth inhibition of human UACC62 cells assessed as cell growth at 10^-6 M incubated for 48 hrs by sulforhodamine B assay relative to control; assay type: functional; conditions: UACC-62, 48 h, read-out: Activity
MDA-MB-468 = test: Growth inhibition of human MDA-MB-468 cells assessed as cell growth at 10^-8 M incubated for 48 hrs by sulforhodamine B assay relative to control; assay type: functional; conditions: MDA-MB-468, 48 h, read-out: Activity
OVCAR-4 [12] = test: Growth inhibition of human OVCAR4 cells assessed as cell growth at 10^-8 M incubated for 48 hrs by sulforhodamine B assay relative to control; assay type: functional; conditions: OVCAR-4, 48 h, read-out: Activity
NCI-H226 [13] = test: Growth inhibition of human NCI-H226 cells assessed as cell growth at 10^-8 M incubated for 48 hrs by sulforhodamine B assay relative to control; assay type: functional; conditions: NCI-H226, 48 h, read-out: Activity
HOP-92 = test: Growth inhibition of human HOP92 cells assessed as cell growth at 10^-8 M incubated for 48 hrs by sulforhodamine B assay relative to control; assay type: functional; conditions: HOP-92, 48 h, read-out: Activity
DU-145 = test: Cytotoxicity against human DU145 cells after 48 hrs by SRB assay; assay type: functional; conditions: DU-145, 48 h; for CC50: read-out: LC50 (the source's name); for GI50: read-out: pGI50 (converted)
MDA-MB-231 [14] = test: Growth inhibition of human MDA-MB-231 cells assessed as cell growth at 10^-7 M incubated for 48 hrs by sulforhodamine B assay relative to control; assay type: functional; conditions: MDA-MB-231, 48 h, read-out: Activity
CCRF-CEM = test: Growth inhibition of human CCRF-CEM cells assessed as cell growth at 10^-7 M incubated for 48 hrs by sulforhodamine B assay relative to control; assay type: functional; conditions: read-out: Activity
[15] = read-out: pLC50 (the source's name) (converted)
[16] = read-out: LC50 (the source's name)

## C#C[C@@]1(O)[C@@H](CO)O[C@@H](n2ccc3c(N)ncnc32)[C@@H]1O
KM12
  growth at 0.01 µM: 98%
HCC 2998
  growth at 1 µM: 74%
ACHN
  growth at 0.1 µM: 101%
MDA-MB-231 [1]
  growth at 10 µM: -20%
HCT-116 [2]; read-out: TGI
  TGI: 10.8 µM
HCT-116 [2]
  GI50: 0.589 µM
HCT-116 [2]; [15]
  CC50: 85.1 µM
HCT-116 [2]; read-out: pTGI (converted)
  TGI: 10.7 µM
LOX IMVI; read-out: TGI
  TGI: 2.05 µM
LOX IMVI
  GI50: 0.661 µM
  CC50: 5.13 µM
LOX IMVI; read-out: pTGI (converted)
  TGI: 2.04 µM
BT-549
  growth at 0.01 µM: 89%
HCT-116 [3]
  growth at 0.01 µM: 91%
NCI-H226 [4]
  growth at 0.1 µM: 111%
NCI/ADR-RES [5]
  growth at 0.01 µM: 97%
SF-268
  growth at 0.01 µM: 99%
MOLT-4
  growth at 0.01 µM: 96%
SK-MEL-28
  growth at 0.01 µM: 93%
NCI-H460
  growth at 0.1 µM: 91%
PC-3 [6]
  growth at 0.1 µM: 97%
EKVX [7]
  growth at 0.01 µM: 87%
EKVX [8]
  growth at 0.1 µM: 92%
SR; read-out: TGI
  TGI: > 100 µM
SR
  GI50: 0.813 µM
SR; [15]
  CC50: > 100 µM
SR; read-out: pTGI
  TGI: > 100 µM
NCI/ADR-RES [9]; read-out: TGI
  TGI: 7.28 µM
NCI/ADR-RES [9]
  GI50: 0.794 µM
  CC50: > 100 µM
NCI/ADR-RES [9]; read-out: pTGI (converted)
  TGI: 7.24 µM
L1210
  pIC50: 6.42
PC-3 [10]
  growth at 1 µM: 45%
SNB-19
  growth at 1 µM: 67%
K562
  growth at 0.01 µM: 103%
OVCAR-4 [11]
  growth at 100 µM: -100%
UACC-62
  growth at 1 µM: 82%
MDA-MB-468
  growth at 0.01 µM: 93%
OVCAR-4 [12]
  growth at 0.01 µM: 93%
NCI-H226 [13]
  growth at 0.01 µM: 94%
HOP-92
  growth at 0.01 µM: 92%
DU-145
  CC50: > 100 µM
  GI50: 0.562 µM
DU-145; read-out: TGI
  TGI: 6.55 µM
DU-145; read-out: pTGI (converted)
  TGI: 6.61 µM
MDA-MB-231 [14]
  growth at 0.1 µM: 106%
CCRF-CEM
  growth at 0.1 µM: 101%

## C#C[C@@]1(O)[C@@H](CO)O[C@@H](n2cc(F)c3c(N)ncnc32)[C@@H]1O
KM12
  growth at 0.01 µM: 104%
HCC 2998
  growth at 1 µM: 37%
ACHN
  growth at 0.1 µM: 75%
MDA-MB-231 [1]
  growth at 10 µM: -24%
HCT-116 [2]; [16]
  CC50: > 100 µM
HCT-116 [2]
  GI50: 0.151 µM
LOX IMVI; read-out: TGI
  TGI: 1.11 µM
LOX IMVI
  GI50: 0.282 µM
  CC50: 4.57 µM
LOX IMVI; read-out: pTGI (converted)
  TGI: 1.12 µM
BT-549
  growth at 0.01 µM: 98%
HCT-116 [3]
  growth at 0.01 µM: 98%
NCI-H226 [4]
  growth at 0.1 µM: 95%
NCI/ADR-RES [5]
  growth at 0.01 µM: 100%
SF-268
  growth at 0.01 µM: 100%
MOLT-4
  growth at 0.01 µM: 99%
SK-MEL-28
  growth at 0.01 µM: 102%
NCI-H460
  growth at 0.1 µM: 76%
PC-3 [6]
  growth at 0.1 µM: 84%
EKVX [7]
  growth at 0.01 µM: 94%
EKVX [8]
  growth at 0.1 µM: 86%
SR; [16]
  CC50: > 100 µM
SR; read-out: TGI
  TGI: > 100 µM
SR
  GI50: 0.186 µM
SR; read-out: pTGI
  TGI: > 100 µM
NCI/ADR-RES [9]; read-out: TGI
  TGI: 11.3 µM
NCI/ADR-RES [9]
  GI50: 0.309 µM
  CC50: > 100 µM
NCI/ADR-RES [9]; read-out: pTGI (converted)
  TGI: 11.2 µM
L1210
  pIC50: 7.46
PC-3 [10]
  growth at 1 µM: 11%
SNB-19
  growth at 1 µM: 39%
K562
  growth at 0.01 µM: 100%
OVCAR-4 [11]
  growth at 100 µM: -25%
UACC-62
  growth at 1 µM: 12%
MDA-MB-468
  growth at 0.01 µM: 92%
OVCAR-4 [12]
  growth at 0.01 µM: 100%
NCI-H226 [13]
  growth at 0.01 µM: 92%
HOP-92
  growth at 0.01 µM: 121%
DU-145
  CC50: > 100 µM
  GI50: 0.355 µM
DU-145; read-out: TGI
  TGI: 13.4 µM
DU-145; read-out: pTGI (converted)
  TGI: 13.5 µM
MDA-MB-231 [14]
  growth at 0.1 µM: 88%
CCRF-CEM
  growth at 0.1 µM: 81%
